Assay results: ChEMBL document CHEMBL4837218, “Synthesis and in vitro antitumour activity of 4(R)-methyl-3-O-phosphonomethyl-α-l-threose nucleosides” (Eur J Med Chem, 2021)
Active and inactive are the calls of the source. The calls are words filed in the database; no cut-off is given here.

Legend:
MDA-MB-231 [1] = experiment: Cell cycle arrest in human MDA-MB-231 cells assessed as accumulation of cells at G2/M phase at 9 uM in presence of cdc25c inhibitor, NSC663284 measured after 48 hrs by PI staining based flow cytometry; type: functional
Summary of the method: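 Four arms (untreated, test compound alone, 0.3 NSC663284 alone, combination) applied to cells for 48 h. Cells were fixed in 70% ice-cold ethanol at 4 °C overnight and stained with RNase/PI for 30 min in the dark. G2/M fraction was read by flow cytometry.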

MDA-MB-231 [2] = experiment: Induction of G2/M phase cell cycle arrest in human MDA-MB-231 cells assessed as upregulation of p-cdc25c protein expression at 9 uM measured after 48 hrs in presence of cdc25c inhibitor, NSC663284 by western blot analysis; type: functional, cell-based
MDA-MB-231 [3] = experiment: Induction of apoptosis in human MDA-MB-231 cells assessed as increase in cleaved caspase 7 protein expression at 9 uM measured after 48 hrs in presence of cdc25c inhibitor, NSC663284 by western blot analysis; type: functional, cell-based
Summary of the method: (§1)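 Four arms per cell line: untreated, test compound, 0.3 µM NSC663284 alone, and combination. Proteins harvested after 48 h and resolved by SDS-PAGE on 5–15% gels, transferred to nitrocellulose. Blocked 2 h in milk/PBS-Tween, primary antibodies overnight at 4 °C, biotin-conjugated secondary. Read on X-ray film with densitometry.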

MCF7 [4] = experiment: Cell cycle arrest in human MCF7 cells assessed as accumulation at G1 phase at 4 uM measured after 48 hrs by propidium iodide staining based flow cytometry (reference value: 70.09 %); type: functional
ECa-109 cell line = experiment: Antiproliferative activity against human ECa-109 cells assessed as cell growth inhibition measured after 72 hrs by MTT assay; type: functional, cell-based; details: ECa-109, 72 h
Summary of the method: (§2)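 Cells seeded at 3000 exponentially growing cells/well and incubated 12 h at 37 °C. Medium then replaced with fresh medium containing graded compound concentrations for 72 h; 5-FU positive control. MTT (5 mg/mL solution) added for 4 h, formazan dissolved in DMSO, absorbance read at 570 nm (reference 630 nm). Relative percentage inhibition of viable cells calculated; IC50 reported as mean ± standard deviation.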

MCF7 [5] = experiment: Induction of DNA damage in human MCF7 cells assessed as increase in ATM protein expression at 1 to 4 uM measured after 48 hrs by western blot analysis; type: functional, cell-based; details: dose 1-4 µM
Summary of the method: (§3)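 Cells exposed to graded concentrations for 48 h, then proteins extracted. Run on SDS-PAGE (5–15% gels) and transferred to nitrocellulose. Blocked 2 h in 5% nonfat milk in PBS/0.1% Tween 20, primary antibody overnight at 4 °C, biotin-conjugated secondary 1 h. Visualized on X-ray film with densitometric quantitation; three independent experiments.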

MCF7 [6] = experiment: Induction of mitochondrial membrane potential loss in human MCF7 cells assessed as red fluorescence intensity at 2 uM measured after 48 hrs by JC1 staining-based flow cytometry analysis (reference value: 91.9%); type: functional
MCF7 [7] = experiment: Anticancer activity against human MCF7 cells assessed as inhibition of cell growth measured after 72 hrs by MTT assay; type: functional, cell-based; details: MCF7, 72 h; summary of the method: as §2
MCF7 [8] = experiment: Induction of apoptosis in human MCF7 cells assessed as early apoptotic cells at 4 uM measured after 48 hrs in presence of cdc25c inhibitor, NSC663284 by AnnexinV-FITC/PI staining based flow cytometry (reference value: 0.9%); type: functional
MDA-MB-231 [9] = experiment: Induction of DNA damage in human MDA-MB-231 cells assessed as increase in Chk2 phosphorylation at Thr68 residue at 3 to 9 uM measured after 48 hrs by western blot analysis; type: functional, cell-based; details: dose 3-9 µM; summary of the method: as §3
MCF7 [10] = experiment: Induction of apoptosis in human MCF7 cells assessed as increase in cleaved caspase 7 protein expression at 4 uM measured after 48 hrs in presence of cdc25c inhibitor, NSC663284 by western blot analysis; type: functional, cell-based; summary of the method: as §1
MDA-MB-231 [11] = experiment: Induction of G2/M phase cell cycle arrest in human MDA-MB-231 cells assessed as upregulation of p-cdc25c at ser216 residue protein expression at 9 uM measured after 48 hrs by western blot analysis; type: functional, cell-based
MDA-MB-231 [12] = experiment: Cell cycle arrest in human MDA-MB-231 cells assessed as accumulation at S phase at 6 uM measured after 48 hrs by propidium iodide staining based flow cytometry (reference value: 35.54 %); type: functional
MCF7 [13] = experiment: Induction of G2/M phase cell cycle arrest in human MCF7 cells assessed as decrease in cyclinB1 protein expression at 1 to 4 uM measured after 48 hrs by western blot analysis; type: functional, cell-based; details: dose 1-4 µM; summary of the method: as §3
MDA-MB-231 [14] = experiment: Cell cycle arrest in human MDA-MB-231 cells assessed as accumulation at G2/M phase at 9 uM measured after 48 hrs by propidium iodide staining based flow cytometry (reference value: 15.46 %); type: functional
MDA-MB-231 [15] = experiment: Inhibition of PI3K/AKT signalling pathway in human MDA-MB-231 cells assessed as downregulation of AKT phosphorylation at Ser473 residue at 3 to 9 uM measured after 48 hrs by Western blot analysis; type: cell-based; details: dose 3-9 µM
Summary of the method: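 After 48 h exposure to compound at several concentrations, cells collected and proteins extracted. SDS-PAGE on 5–15% gels, transfer to nitrocellulose, blocking 2 h in 5% nonfat milk in PBS/0.1% Tween 20, primary antibodies overnight at 4 °C, biotin-conjugated secondary 1 h. Detection on X-ray film; band densitometry.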

MDA-MB-231 [16] = experiment: Induction of apoptosis in human MDA-MB-231 cells assessed as increase in cleaved caspase 3 protein expression at 9 uM measured after 48 hrs in presence of cdc25c inhibitor, NSC663284 by western blot analysis; type: functional, cell-based; summary of the method: as §1
MDA-MB-231 [17] = experiment: Induction of apoptosis in human MDA-MB-231 cells assessed as increase in cleaved caspase 3 protein expression at 3 to 9 uM measured after 48 hrs by western blot analysis; type: functional, cell-based; details: dose 3-9 µM
Summary of the method: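 MCF-7 and MDA-MB-231 breast cancer cells treated 48 h with a concentration series, then lysed for protein. SDS-PAGE on 5–15% gels, transfer to nitrocellulose. Blocked 2 h in 5% nonfat milk/PBS-0.1% Tween 20, primary antibodies overnight at 4 °C, biotin-conjugated secondary 1 h. X-ray film detection with densitometric quantification.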

MDA-MB-231 [18] = experiment: Cell cycle arrest in human MDA-MB-231 cells assessed as accumulation at G2/M phase at 6 uM measured after 48 hrs by propidium iodide staining based flow cytometry (reference value: 15.46 %); type: functional
MCF7 [19] = experiment: Induction of apoptosis in human MCF7 cells assessed as late apoptotic cells at 4 uM measured after 48 hrs by Annexin V-FITC/propidium iodide staining based flow cytometric analysis (reference value: 0.6 %); type: functional
MCF7 [20] = experiment: Potency index, ratio of 5-FU IC50 to test compound IC50 for anticancer activity against human MCF7 cells measured after 72 hrs by MTT assay; type: functional
Summary of the method: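 MTT assay: 3000 exponentially growing cells per well, 12 h at 37 °C. Medium replaced with compound at a range of concentrations for 72 h. MTT (5 mg/mL stock) added for 4 h, formazan dissolved in DMSO. Absorbance read at 570 nm (reference 630 nm); percent inhibition gives IC50. Index is 5-FU IC50 divided by test-compound IC50.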

MDA-MB-231 [21] = experiment: Induction of G2/M phase cell cycle arrest in human MDA-MB-231 cells assessed as decrease in cyclinB1 protein expression at 3 to 9 uM measured after 48 hrs by western blot analysis; type: functional, cell-based; details: dose 3-9 µM; summary of the method: as §3

- IC50 (MCF7 [7]): 476 nM
Structure (SMILES): C[C@H]1O[C@@H](n2cnc3c(N)nc(F)nc32)[C@H](O)[C@H]1OCP(=O)([O-])[O-].[Na+].[Na+]
- Activity (MDA-MB-231 [1]): inactive
- Activity (MDA-MB-231 [2]): inactive
- Activity (MDA-MB-231 [3]): inactive
- Activity (MCF7 [4]): 41.95%
- IC50 (ECa-109 cell line): 2570 nM
- Activity (MCF7 [5]): Active
- Activity (MCF7 [6]): 67.2%
- Activity (MCF7 [8]): 8.6%
- Activity (MDA-MB-231 [9]): Active
- Activity (MCF7 [10]): inactive
- Activity (MDA-MB-231 [11]): Active
- Activity (MDA-MB-231 [12]): 31.86%
- Activity (MCF7 [13]): Active
- Activity (MDA-MB-231 [14]): 31.49%
- inhibition (MDA-MB-231 [15]): Active
- Activity (MDA-MB-231 [16]): inactive
- Activity (MDA-MB-231 [17]): Active
- Activity (MDA-MB-231 [18]): 28.54%
- Activity (MCF7 [19]): 8.7%
- Ratio IC50 (MCF7 [20]): 41
- Activity (MDA-MB-231 [21]): Active
